Results of several laboratories.
Lines come from different studies, so protocols differ.
Palmitoyl-protein thioesterase 1: Palmitoyl-protein thioesterase 1 (Homo sapiens, UniProt P50897)
Transmembrane protease serine 6: Transmembrane protease serine 6 (Homo sapiens, UniProt Q8IU80)
EGFR: Epidermal growth factor receptor (EGFR, Homo sapiens, UniProt P00533)

| SMILES | target | assay | setting | measurement | result |
| --- | --- | --- | --- | --- | --- |
| c1coc(CNc2ncnc3[nH]cnc23)c1 | Palmitoyl-protein thioesterase 1 | enzyme activity, inhibitor | 125 µM | inhibition | 8.93% |
| C=CC(=O)N1CCC(COCC(=O)N2CCN(c3nc(-c4cnc(N)nc4C(F)F)nc(N4CCOC[C@@H]4C)n3)CC2)CC1 | Mitogen-activated protein kinase 4 (MAPK4, Homo sapiens, UniProt P31152) | binding, competition with immobilised ligand | 1 µM | remaining binding | 100% |
| N=C(N)NCCC[C@H](NC(=O)[C@@H](NC(=O)[C@H](Cc1cscn1)NC(=O)CCc1ccccc1)C(c1ccccc1)c1ccccc1)C(=O)c1nc2ccccc2s1 | Transmembrane protease serine 6 | enzyme activity, inhibitor | 0.1 µM | remaining activity | 65% |
| COc1cc(-c2cncc3c2CN(C)Cc2cc(N4CCNCC4)ccc2-3)cc(OC)c1OC | Tyrosine-protein kinase Blk (Blk, Mus musculus, UniProt P16277) | enzyme activity, inhibitor | 1 µM | remaining activity | 64% |
| CC(C)(NC(=O)[C@H](Cc1cscn1)NC(=O)CCc1ccccc1)C(=O)N[C@@H](CCCNC(=N)N)C(=O)c1nc2ccccc2s1 | Transmembrane protease serine 6 | enzyme activity, inhibitor | 0.1 µM | remaining activity | 22% |
| CNc1ncc2c(/C=C/C(=O)N3CCC(OC)CC3)nn(Cc3cccc(C(F)(F)F)c3)c2n1 | Protein kinase C delta type (PRKCD, Homo sapiens, UniProt Q05655) | enzyme activity, inhibitor, radiometric | 1 µM | remaining activity | 99% |
| N=C(N)NCCC[C@H](NC(=O)[C@H](Cc1ccncc1)NC(=O)[C@H](Cc1cscn1)NC(=O)CCc1ccccc1)C(=O)c1nc2ccccc2s1 | Transmembrane protease serine 6 | enzyme activity, inhibitor | 0.1 µM | remaining activity | 68% |
| CC1(C)C=Cc2c(ccc3c2OC[C@@H](c2ccc(O)cc2O)C3)O1 | Neuronal acetylcholine receptor; alpha4/beta2 (Homo sapiens, UniProt P17787+P43681) | ion current, two-electrode voltage clamp | 13 µM, oocytes | inhibition | > 50% |
| N=C(N)NCCC[C@H](NC(=O)[C@@H](NC(=O)[C@H](Cc1cscn1)NC(=O)CCc1ccccc1)c1ccccc1)C(=O)c1nc2ccccc2s1 | Transmembrane protease serine 6 | enzyme activity, inhibitor | 0.1 µM | remaining activity | 6% |
| Nc1ccc(C(=O)NCC(=O)O)cc1 | Palmitoyl-protein thioesterase 1 | enzyme activity, inhibitor | 125 µM | inhibition | 10.1% |
| Cc1ncc(CN2CCN(Cc3ccccn3)CC2)c2cc(C(=O)c3ccc4c(c3)OCCO4)oc12 | EGFR | enzyme activity, inhibitor, ADP detection | 1 µM | inhibition | 0 to 40% |
| C=CCc1ccc(O)c(O)c1 | Palmitoyl-protein thioesterase 1 | enzyme activity, inhibitor | 625 µM | inhibition | 15.1% |
| CC(C)(C)C[C@H](NC(=O)[C@H](Cc1cscn1)NC(=O)CCc1ccccc1)C(=O)N[C@@H](CCCNC(=N)N)C(=O)c1nc2ccccc2s1 | Transmembrane protease serine 6 | enzyme activity, inhibitor | 0.1 µM | remaining activity | 3% |
| Cc1ccc2c(-c3cc4c(CN5CCN(Cc6ccccn6)CC5)cnc(C)c4o3)cc(=O)oc2c1 | EGFR | enzyme activity, inhibitor, ADP detection | 1 µM | inhibition | 60 to 80% |
| Cc1cc([C@@H](C)Nc2ccccc2C(=O)O)c2nc(N3CCC(F)(F)CC3)c(C#N)c(=O)n2c1 | SRSF protein kinase 3 (SRPK3, Homo sapiens, UniProt Q9UPE1) | binding, competition with immobilised ligand | 1 µM | remaining binding | 77% |
| O=C(O)CCCc1c[nH]c2ccccc12 | Palmitoyl-protein thioesterase 1 | enzyme activity, inhibitor | 125 µM | inhibition | 14% |
| CC1([C@H](NC(=O)[C@H](Cc2cscn2)NC(=O)CCc2ccccc2)C(=O)N[C@@H](CCCNC(=N)N)C(=O)c2nc3ccccc3s2)CC1 | Transmembrane protease serine 6 | enzyme activity, inhibitor | 0.1 µM | remaining activity | 36% |
| COc1cnc(NS(=O)(=O)c2ccc(N)cc2)nc1 | Palmitoyl-protein thioesterase 1 | enzyme activity, inhibitor | 125 µM | inhibition | 13.6% |
| N=C(N)NCCC[C@H](NC(=O)[C@H](Cc1ccc(OCc2ccccc2)cc1)NC(=O)[C@H](Cc1cscn1)NC(=O)CCc1ccccc1)C(=O)c1nc2ccccc2s1 | Transmembrane protease serine 6 | enzyme activity, inhibitor | 0.1 µM | remaining activity | 8% |
| C=C1C(=O)O[C@H]2[C@H]1CC/C(C)=C/CC[C@@]1(C)O[C@@H]21 | Palmitoyl-protein thioesterase 1 | enzyme activity, inhibitor | 125 µM | inhibition | -5.16% |
| N=C(N)NCCC[C@H](NC(=O)[C@@H](NC(=O)[C@H](Cc1cscn1)NC(=O)CCc1ccccc1)C1CCCCC1)C(=O)c1nc2ccccc2s1 | Transmembrane protease serine 6 | enzyme activity, inhibitor | 0.1 µM | remaining activity | 5% |
| Cc1ccc2c(-c3cc4c(CNCc5cccnc5)cnc(C)c4o3)cc(=O)oc2c1C | EGFR | enzyme activity, inhibitor, ADP detection | 1 µM | inhibition | 90 to 100% |
| C[C@@H]1O[C@@H](OC[C@H]2O[C@@H](Oc3c(-c4ccc(O)c(O)c4)oc4cc(O)cc(O)c4c3=O)[C@H](O)[C@@H](O)[C@@H]2O)[C@H](O)[C@H](O)[C@H]1O | Palmitoyl-protein thioesterase 1 | enzyme activity, inhibitor | 125 µM | inhibition | 61.8% |
| Cc1ccc2c(-c3cc4c(CNCc5ccco5)cnc(C)c4o3)cc(=O)oc2c1C | EGFR | enzyme activity, inhibitor, ADP detection | 1 µM | inhibition | 0 to 40% |
| C/C=C\c1ccc(O)c(OC)c1 | Palmitoyl-protein thioesterase 1 | enzyme activity, inhibitor | 312 µM | inhibition | 22.2% |
